Test [1] has as its target Neuronal acetylcholine receptor; alpha4/beta2 (Rattus norvegicus, UniProt P09483+P12390). Nature of the test: Displacement of [3H]epibatidine from rat alpha4beta2 nAChR expressed in […] cells after 3 hrs. The format is cell-based.
Test [2] concerns the target T1, Neuronal acetylcholine receptor; alpha3/beta4 (Rattus norvegicus, UniProt P04757+P12392). Nature of the test: Displacement of [3H]epibatidine from rat alpha3beta4 nAChR expressed in […] cells after 3 hrs. Type of test: cell-based.
Test [3] is filed under the species Rattus norvegicus. Kind of test: Selectivity ratio of Ki for rat alpha3beta4 nAChR to Ki for alpha7 nAChR in rat brain membranes. Type of test: cell membranes.
The target of test [4] is Neuronal acetylcholine receptor; alpha3/beta4 (Rattus norvegicus) (UniProt P04757+P12392). Nature of the test: Partial agonist activity at rat alpha3beta4 nAChR expressed in […] cells assessed as increase of calcium influx by FLIPR assay relative to control. The format is functional, cell-based. The gist of the method: (§1)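 For functional assays, KXα3β4R2 cells (DMEM, 10% FBS, geneticin, 37°C, 7.5% CO2) were seeded into collagen-coated 96-well plates at about 50,000 cells/well. They grew to a confluent monolayer in 24 to 30 h before testing.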

The target in test [5] is T1, Neuronal acetylcholine receptor; alpha3/beta4. Kind of test: Partial agonist activity at rat alpha3beta4 nAChR expressed in […] cells assessed as increase of calcium influx by FLIPR assay. The format is functional, cell-based. The method, boiled down: as §1
For test [6], the species on record is Rattus norvegicus. Nature of the test: Selectivity ratio of Ki for rat alpha3beta4 nAChR to Ki for rat alpha4beta2 nAChR. The gist of the method: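 KXα3β4R2 or KXα4β2R2 cells grown in DMEM with 10% FBS and 0.4 mg/mL geneticin at 37°C under 7.5% CO2. Cells were scraped, homogenised in Tris buffer and spun at 20,000 x g to give membranes. […] Ki was obtained from IC50 by Cheng-Prusoff.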

Results on ten compounds are retold here after ChEMBL document CHEMBL1275396 (J Med Chem, 2010).

Sequence of Neuronal acetylcholine receptor; alpha4/beta2 (P09483 whole entry): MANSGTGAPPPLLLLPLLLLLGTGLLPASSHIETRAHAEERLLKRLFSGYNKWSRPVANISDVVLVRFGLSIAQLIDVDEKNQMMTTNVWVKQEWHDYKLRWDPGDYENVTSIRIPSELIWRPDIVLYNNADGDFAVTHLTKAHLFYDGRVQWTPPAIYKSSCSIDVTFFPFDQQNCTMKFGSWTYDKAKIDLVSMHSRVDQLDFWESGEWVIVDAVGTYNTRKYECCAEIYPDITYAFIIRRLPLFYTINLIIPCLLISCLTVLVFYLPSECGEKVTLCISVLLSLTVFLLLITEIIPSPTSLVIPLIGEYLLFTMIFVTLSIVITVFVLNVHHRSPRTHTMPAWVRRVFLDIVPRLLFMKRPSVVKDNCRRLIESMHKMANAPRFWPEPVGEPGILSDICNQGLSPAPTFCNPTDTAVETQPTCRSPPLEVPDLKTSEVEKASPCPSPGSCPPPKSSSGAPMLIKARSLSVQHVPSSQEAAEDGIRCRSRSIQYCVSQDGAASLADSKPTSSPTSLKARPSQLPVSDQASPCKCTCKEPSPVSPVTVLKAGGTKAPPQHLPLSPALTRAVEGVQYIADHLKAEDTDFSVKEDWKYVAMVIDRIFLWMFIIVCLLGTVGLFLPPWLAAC
Sequence of Neuronal acetylcholine receptor; alpha4/beta2 (P12390 whole entry): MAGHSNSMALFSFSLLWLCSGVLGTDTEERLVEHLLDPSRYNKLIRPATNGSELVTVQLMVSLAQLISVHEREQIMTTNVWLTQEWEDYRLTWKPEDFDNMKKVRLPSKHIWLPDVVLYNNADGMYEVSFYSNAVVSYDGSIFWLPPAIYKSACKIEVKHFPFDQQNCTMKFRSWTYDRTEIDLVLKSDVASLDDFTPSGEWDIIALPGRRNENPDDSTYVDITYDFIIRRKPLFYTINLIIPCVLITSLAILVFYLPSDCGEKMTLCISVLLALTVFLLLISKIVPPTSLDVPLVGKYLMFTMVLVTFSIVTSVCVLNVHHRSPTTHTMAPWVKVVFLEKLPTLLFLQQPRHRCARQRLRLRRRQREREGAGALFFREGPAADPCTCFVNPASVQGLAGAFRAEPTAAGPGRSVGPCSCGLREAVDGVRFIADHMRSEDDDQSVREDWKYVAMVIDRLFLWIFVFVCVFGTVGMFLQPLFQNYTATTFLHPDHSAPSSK
T1 sequence (P04757 whole entry): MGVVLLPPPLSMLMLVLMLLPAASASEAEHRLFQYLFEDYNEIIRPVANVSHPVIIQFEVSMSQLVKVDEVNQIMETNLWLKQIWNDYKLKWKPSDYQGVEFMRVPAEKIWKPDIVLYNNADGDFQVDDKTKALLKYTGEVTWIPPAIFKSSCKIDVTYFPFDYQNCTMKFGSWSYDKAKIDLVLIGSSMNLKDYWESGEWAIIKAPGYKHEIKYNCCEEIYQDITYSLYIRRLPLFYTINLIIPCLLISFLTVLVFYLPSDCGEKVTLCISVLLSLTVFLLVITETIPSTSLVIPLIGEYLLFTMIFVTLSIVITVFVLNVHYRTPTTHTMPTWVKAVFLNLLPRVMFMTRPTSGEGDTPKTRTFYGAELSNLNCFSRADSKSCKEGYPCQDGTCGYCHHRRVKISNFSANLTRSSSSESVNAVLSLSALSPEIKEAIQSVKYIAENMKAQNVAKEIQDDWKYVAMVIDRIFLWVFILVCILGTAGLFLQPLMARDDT
T1 sequence (P12392 whole entry): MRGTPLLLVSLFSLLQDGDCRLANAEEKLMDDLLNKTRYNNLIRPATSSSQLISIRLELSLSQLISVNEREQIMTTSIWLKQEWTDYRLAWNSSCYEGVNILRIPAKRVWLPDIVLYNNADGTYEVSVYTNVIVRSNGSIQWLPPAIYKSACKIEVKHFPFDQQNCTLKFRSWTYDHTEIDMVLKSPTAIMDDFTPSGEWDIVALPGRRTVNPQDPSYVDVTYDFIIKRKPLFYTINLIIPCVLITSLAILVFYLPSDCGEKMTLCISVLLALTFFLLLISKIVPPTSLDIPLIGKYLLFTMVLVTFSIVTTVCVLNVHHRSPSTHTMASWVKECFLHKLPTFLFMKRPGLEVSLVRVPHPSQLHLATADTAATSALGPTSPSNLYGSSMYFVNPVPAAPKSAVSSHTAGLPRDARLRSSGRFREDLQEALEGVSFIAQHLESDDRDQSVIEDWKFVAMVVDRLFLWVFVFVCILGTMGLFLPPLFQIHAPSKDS

In test [1], `CN1C2CCCC1CC(N1C(=O)Cc3ccccc31)C2` (stereo not given) showed a Ki of over 100 µM.
Regarding `O=C1Cc2ccccc2N1C1CC2CC(C1)N(Cc1ccccc1)C2` (stereo not given), the Ki in test [1] was over 10 µM; in test [2] it was 1.84 µM.
The corresponding values for `CN1CC2CC1CC(N1C(=O)Cc3ccccc31)C2` (stereo not given) are over 10 µM and over 10 µM.
In the case of `C1=C(c2cccnc2)CC2CCC1CN2Cc1ccccc1` (stereo not given), the results for the Ratio Ki in test [3] and in test [6] were 200 and 100, respectively. For the same compound, in test [4], the Emax was 72%. The EC50 in test [5] was found to be 2 µM.
In turn, `CN1C2C=C(c3cccnc3)CC1CCC2` (stereo not given) registered a Ki in test [1] of 0.0104 µM. The Emax in test [4] amounted to 44%. Besides, the EC50 in test [5] amounted to 4.8 µM.
Turning to `CC1CN(Cc2ccccc2)CCC1N1C(=O)Cc2ccccc21` (stereo not given), the Ki in test [1] and in test [2] was over 10 µM each time.
`CN1C2CCC1CC(N1C(=O)Cc3ccccc31)C2` (stereo not given) returned an inhibition constant Ki in test [1] of over 100 µM.
As to `CC(c1ccc(C2CCCCC2)cc1)N1CCC(N2C(=O)Cc3ccccc32)CC1` (stereo not given), the Ki in test [1] and in test [2] was over 10 µM each time.
Take `O=C1Cc2ccccc2N1C1CC2CCCC(C1)N2` (stereo not given): in test [1], the inhibition constant (Ki) is over 100 µM.
For `CCC(C)(C)C1CCC(N2CCC(C3C(=O)Nc4ccccc43)CC2)CC1` (stereo not given), the Ki in test [1] and in test [2] was over 10 µM in each case.
